Measurements from ChEMBL document CHEMBL1649231, “In vitro activities of panduratin A against clinical Staphylococcus strains” (2009).
≈ marks a conversion by molar mass, not a printed value.

Tests used:
Type in all cases: functional
Staphylococcus aureus [1] = test: Antimicrobial activity against methicillin-resistant Staphylococcus aureus after 24 hrs by broth microdilution method
Outline: (§1)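 Clinical isolates came from blood, body fluids, genital secretions, pus or sputum, identified conventionally or by Vitek. MICs were run by CLSI M7-A6 broth microdilution in Mueller-Hinton broth with 5 × 10^5 CFU/ml inoculum. Agents were twofold serially diluted, starting from 10% DMSO. Drug-free and uninoculated controls were included. Plates were incubated aerobically at 37°C for 24 h; MIC is the lowest concentration giving no visible growth.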

Staphylococcus aureus [2] = test: Antimicrobial activity against methicillin-susceptible Staphylococcus aureus after 24 hrs by broth microdilution method; outline: as §1
Staphylococcus simulans [3] = test: Antimicrobial activity against methicillin-resistant coagulase-negative Staphylococcus simulans after 24 hrs by broth microdilution method; outline: as §1
[4] = tested on: Staphylococcus haemolyticus; test: Bactericidal activity against methicillin-resistant coagulase-negative Staphylococcus haemolyticus after 24 hrs by plate counting method
[5] = tested on: Staphylococcus haemolyticus; test: Antimicrobial activity against methicillin-resistant coagulase-negative Staphylococcus haemolyticus assessed as resistant isolates after 24 hrs by broth microdilution method
[6] = tested on: Staphylococcus haemolyticus; test: Antimicrobial activity against methicillin-resistant coagulase-negative Staphylococcus haemolyticus after 24 hrs by broth microdilution method; outline: as §1
[7] = tested on: Staphylococcus epidermidis; test: Bactericidal activity against methicillin-resistant coagulase-negative Staphylococcus epidermidis after 24 hrs by plate counting method
[8] = tested on: Staphylococcus epidermidis; test: Antimicrobial activity against methicillin-resistant coagulase-negative Staphylococcus epidermidis assessed as resistant isolates after 24 hrs by broth microdilution method
[9] = tested on: Staphylococcus epidermidis; test: Antimicrobial activity against methicillin-resistant coagulase-negative Staphylococcus epidermidis after 24 hrs by broth microdilution method; outline: as §1
Staphylococcus hominis [10] = test: Bactericidal activity against methicillin-resistant coagulase-negative Staphylococcus hominis after 24 hrs by plate counting method
Staphylococcus hominis [11] = test: Antimicrobial activity against methicillin-resistant coagulase-negative Staphylococcus hominis assessed as resistant isolates after 24 hrs by broth microdilution method
Staphylococcus aureus [12] = test: Bactericidal activity against methicillin-susceptible Staphylococcus aureus after 24 hrs by plate counting method
Outline: (§2)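 Clinical staphylococcal isolates from patient body fluids, blood, genital secretions, pus or sputum; species by conventional methods or Vitek. Twofold dilutions in Mueller-Hinton broth, inoculum 5 × 10^5 CFU/ml, 37°C aerobic 24 h (CLSI M7-A6 microdilution). About 100 μl from each well without visible growth spread on MHA; 37°C 24 h. MBC = lowest concentration giving no growth on agar.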

Staphylococcus hominis [13] = test: Antimicrobial activity against methicillin-resistant coagulase-negative Staphylococcus hominis after 24 hrs by broth microdilution method; outline: as §1
Staphylococcus aureus [14] = test: Bactericidal activity against methicillin-resistant Staphylococcus aureus after 24 hrs by plate counting method
Staphylococcus aureus [15] = test: Antimicrobial activity against methicillin-susceptible Staphylococcus aureus assessed as resistant isolates after 24 hrs by broth microdilution method
Staphylococcus aureus [16] = test: Antimicrobial activity against methicillin-resistant Staphylococcus aureus assessed as resistant isolates after 24 hrs by broth microdilution method
Staphylococcus aureus [17] = test: Antimicrobial activity against methicillin-susceptible Staphylococcus aureus assessed as susceptible isolates after 24 hrs by broth microdilution method
Staphylococcus simulans [18] = test: Antimicrobial activity against methicillin-resistant coagulase-negative Staphylococcus simulans assessed as resistant isolates after 24 hrs by broth microdilution method
Staphylococcus simulans [19] = test: Bactericidal activity against methicillin-resistant coagulase-negative Staphylococcus simulans after 24 hrs by plate counting method; outline: as §2
Mammaliicoccus sciuri [20] = test: Antimicrobial activity against methicillin-resistant coagulase-negative Staphylococcus sciuri after 24 hrs by broth microdilution method; outline: as §1
Mammaliicoccus sciuri [21] = test: Antimicrobial activity against methicillin-resistant coagulase-negative Staphylococcus sciuri assessed as resistant isolates after 24 hrs by broth microdilution method
Mammaliicoccus sciuri [22] = test: Bactericidal activity against methicillin-resistant coagulase-negative Staphylococcus sciuri after 24 hrs by plate counting method; outline: as §2
Staphylococcus hominis [23] = test: Antimicrobial activity against methicillin-susceptible coagulase-negative Staphylococcus hominis after 24 hrs by broth microdilution method; outline: as §1
Staphylococcus hominis [24] = test: Antimicrobial activity against methicillin-susceptible coagulase-negative Staphylococcus hominis assessed as susceptible isolates after 24 hrs by broth microdilution method
Staphylococcus hominis [25] = test: Antimicrobial activity against methicillin-susceptible coagulase-negative Staphylococcus hominis assessed as resistant isolates after 24 hrs by broth microdilution method
Staphylococcus hominis [26] = test: Bactericidal activity against methicillin-susceptible coagulase-negative Staphylococcus hominis after 24 hrs by plate counting method; outline: as §2
[27] = tested on: Staphylococcus epidermidis; test: Antimicrobial activity against methicillin-susceptible coagulase-negative Staphylococcus epidermidis after 24 hrs by broth microdilution method; outline: as §1
[28] = tested on: Staphylococcus epidermidis; test: Antimicrobial activity against methicillin-susceptible coagulase-negative Staphylococcus epidermidis assessed as susceptible isolates after 24 hrs by broth microdilution method
[29] = tested on: Staphylococcus epidermidis; test: Antimicrobial activity against methicillin-susceptible coagulase-negative Staphylococcus epidermidis assessed as resistant isolates after 24 hrs by broth microdilution method
[30] = tested on: Staphylococcus epidermidis; test: Bactericidal activity against methicillin-susceptible coagulase-negative Staphylococcus epidermidis after 24 hrs by plate counting method; outline: as §2
[31] = tested on: Staphylococcus haemolyticus; test: Antimicrobial activity against methicillin-susceptible coagulase-negative Staphylococcus haemolyticus after 24 hrs by broth microdilution method; outline: as §1
[32] = tested on: Staphylococcus haemolyticus; test: Antimicrobial activity against methicillin-susceptible coagulase-negative Staphylococcus haemolyticus assessed as susceptible isolates after 24 hrs by broth microdilution method
[33] = tested on: Staphylococcus haemolyticus; test: Antimicrobial activity against methicillin-susceptible coagulase-negative Staphylococcus haemolyticus assessed as resistant isolates after 24 hrs by broth microdilution method
[34] = tested on: Staphylococcus haemolyticus; test: Bactericidal activity against methicillin-susceptible coagulase-negative Staphylococcus haemolyticus after 24 hrs by plate counting method; outline: as §2
Staphylococcus simulans [35] = test: Antimicrobial activity against methicillin-susceptible coagulase-negative Staphylococcus simulans after 24 hrs by broth microdilution method; outline: as §1
Staphylococcus simulans [36] = test: Antimicrobial activity against methicillin-susceptible coagulase-negative Staphylococcus simulans assessed as susceptible isolates after 24 hrs by broth microdilution method
Outline: (§3)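 Clinical isolates from blood, body fluids, pus, sputum or genital secretions, identified conventionally or by Vitek, were tested alongside ATCC 29213 and ATCC 12228 controls. CLSI M7-A6 broth microdilution in Mueller-Hinton broth used twofold dilutions from a 10% DMSO solution and 5 × 10^5 CFU/ml inoculum. Drug-free and uninoculated wells served as controls; incubation was aerobic at 37°C for 24 h. MIC was the lowest concentration with no visible growth.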

Staphylococcus simulans [37] = test: Antimicrobial activity against methicillin-susceptible coagulase-negative Staphylococcus simulans assessed as resistant isolates after 24 hrs by broth microdilution method
Staphylococcus simulans [38] = test: Bactericidal activity against methicillin-susceptible coagulase-negative Staphylococcus simulans after 24 hrs by plate counting method; outline: as §2
Mammaliicoccus sciuri [39] = test: Antimicrobial activity against methicillin-susceptible coagulase-negative Staphylococcus sciuri after 24 hrs by broth microdilution method; outline: as §1
Mammaliicoccus sciuri [40] = test: Antimicrobial activity against methicillin-susceptible coagulase-negative Staphylococcus sciuri assessed as susceptible isolates after 24 hrs by broth microdilution method; outline: as §3
Mammaliicoccus sciuri [41] = test: Antimicrobial activity against methicillin-susceptible coagulase-negative Staphylococcus sciuri assessed as resistant isolates after 24 hrs by broth microdilution method
Mammaliicoccus sciuri [42] = test: Bactericidal activity against methicillin-susceptible coagulase-negative Staphylococcus sciuri after 24 hrs by plate counting method; outline: as §2
[43] = Staphylococcus haemolyticus, 24 h
[44] = Staphylococcus epidermidis, 24 h

## CC1(C)S[C@@H]2[C@H](NC(=O)[C@H](N)c3ccccc3)C(=O)N2[C@H]1C(=O)O [AMPICILLIN]
Staphylococcus aureus [1]
  MIC50: 16 µg/mL (≈ 45.8 µM)
  MIC90: 64 µg/mL (≈ 183 µM)
Staphylococcus aureus [2]
  MIC50: 32 µg/mL (≈ 91.6 µM)
  MIC90: 32 µg/mL (≈ 91.6 µM)
Staphylococcus simulans [3]
  MIC50: 16 µg/mL (≈ 45.8 µM)
  MIC90: 64 µg/mL (≈ 183 µM)
[4]
  MBC50: 32 µg/mL (≈ 91.6 µM)
  MBC90: 256 µg/mL (≈ 733 µM)
[4]; [43]
  MBC: > 2 µg/mL
[5]
  Activity: 100%
[6]
  MIC50: 16 µg/mL (≈ 45.8 µM)
  MIC90: 64 µg/mL (≈ 183 µM)
[7]
  MBC50: 32 µg/mL (≈ 91.6 µM)
  MBC90: 256 µg/mL (≈ 733 µM)
[7]; [44]
  MBC: > 2 µg/mL
[8]
  Activity: 100%
[9]
  MIC50: 16 µg/mL (≈ 45.8 µM)
  MIC90: 64 µg/mL (≈ 183 µM)
Staphylococcus hominis [10]
  MBC50: 32 µg/mL (≈ 91.6 µM)
  MBC90: 256 µg/mL (≈ 733 µM)
Staphylococcus hominis [10]; Staphylococcus hominis, 24 h
  MBC: > 2 µg/mL
Staphylococcus hominis [11]
  Activity: 100%
Staphylococcus aureus [12]
  MBC50: 64 µg/mL (≈ 183 µM)
  MBC90: 128 µg/mL (≈ 366 µM)
Staphylococcus aureus [12]; Staphylococcus aureus, 24 h
  MBC: 1 µg/mL (≈ 2.86 µM)
Staphylococcus hominis [13]
  MIC50: 16 µg/mL (≈ 45.8 µM)
  MIC90: 64 µg/mL (≈ 183 µM)
Staphylococcus aureus [14]
  MBC90: 256 µg/mL (≈ 733 µM)
Staphylococcus aureus [14]; Staphylococcus aureus, 24 h
  MBC: 32 µg/mL (≈ 91.6 µM)
Staphylococcus aureus [15]
  Activity: 100%
Staphylococcus aureus [16]
  Activity: 100%
Staphylococcus aureus [17]
  Activity: 0%
Staphylococcus simulans [18]
  Activity: 100%
Staphylococcus simulans [19]
  MBC50: 32 µg/mL (≈ 91.6 µM)
  MBC90: 256 µg/mL (≈ 733 µM)
Staphylococcus simulans [19]; Staphylococcus simulans, 24 h
  MBC: > 2 µg/mL
Mammaliicoccus sciuri [20]
  MIC50: 16 µg/mL (≈ 45.8 µM)
  MIC90: 64 µg/mL (≈ 183 µM)
Mammaliicoccus sciuri [21]
  Activity: 100%
Mammaliicoccus sciuri [22]
  MBC50: 32 µg/mL (≈ 91.6 µM)
  MBC90: 256 µg/mL (≈ 733 µM)
Mammaliicoccus sciuri [22]; Mammaliicoccus sciuri, 24 h
  MBC: > 2 µg/mL
Staphylococcus hominis [23]
  MIC50: 2 µg/mL (≈ 5.72 µM)
  MIC90: 16 µg/mL (≈ 45.8 µM)
Staphylococcus hominis [24]
  Activity: 0%
Staphylococcus hominis [25]
  Activity: 100%
Staphylococcus hominis [26]
  MBC50: 4 µg/mL (≈ 11.4 µM)
  MBC90: 128 µg/mL (≈ 366 µM)
Staphylococcus hominis [26]; Staphylococcus hominis, 24 h
  MBC: 1 µg/mL (≈ 2.86 µM)
[27]
  MIC50: 2 µg/mL (≈ 5.72 µM)
  MIC90: 16 µg/mL (≈ 45.8 µM)
[28]
  Activity: 0%
[29]
  Activity: 100%
[30]
  MBC50: 4 µg/mL (≈ 11.4 µM)
  MBC90: 128 µg/mL (≈ 366 µM)
[30]; [44]
  MBC: 1 µg/mL (≈ 2.86 µM)
[31]
  MIC50: 2 µg/mL (≈ 5.72 µM)
  MIC90: 16 µg/mL (≈ 45.8 µM)
[32]
  Activity: 0%
[33]
  Activity: 100%
[34]
  MBC50: 4 µg/mL (≈ 11.4 µM)
  MBC90: 128 µg/mL (≈ 366 µM)
[34]; [43]
  MBC: 1 µg/mL (≈ 2.86 µM)
Staphylococcus simulans [35]
  MIC50: 2 µg/mL (≈ 5.72 µM)
  MIC90: 16 µg/mL (≈ 45.8 µM)
Staphylococcus simulans [36]
  Activity: 0%
Staphylococcus simulans [37]
  Activity: 100%
Staphylococcus simulans [38]
  MBC50: 4 µg/mL (≈ 11.4 µM)
  MBC90: 128 µg/mL (≈ 366 µM)
Mammaliicoccus sciuri [39]
  MIC50: 2 µg/mL (≈ 5.72 µM)
  MIC90: 16 µg/mL (≈ 45.8 µM)
Mammaliicoccus sciuri [40]
  Activity: 0%
Mammaliicoccus sciuri [41]
  Activity: 100%
Mammaliicoccus sciuri [42]
  MBC50: 4 µg/mL (≈ 11.4 µM)
  MBC90: 128 µg/mL (≈ 366 µM)
Mammaliicoccus sciuri [42]; Mammaliicoccus sciuri, 24 h
  MBC: 1 µg/mL (≈ 2.86 µM)
